CHRM5 PAM = human M5 muscarinic receptor positive allosteric modulators, primary screen, CHO-K1 cells, Fluo-8 calcium fluorescence. Muscarinic acetylcholine receptor M5 (Homo sapiens), P08912. CHO-K1 hM5, ACh EC20 PAM; 0% = ACh EC20, 100% = ACh EC100. activation, % at 3 µM. 0.3% of 360,000 active. AID 624038, 2012;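 active = activation above the run cutoff, the mean activation of all test compounds plus 3 SD, cut at about 18% in these data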
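Assay system: CHO-K1 hM5 cells. Also added: acetylcholine at EC20 concentration, added after compound. Dosing: 3 µM, single dose. Times: compound preincubation 140 s before EC20 acetylcholine addition. Signal: Fluo-8 calcium fluorescence. Measure: % activation relative to EC20 and EC100 ACh responses. Repeats: singlicate, one well per test compound.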
CHRM4 PAM = human M4 muscarinic receptor positive allosteric modulators, primary screen, CHO-K1 cells, Fluo-8 calcium fluorescence; activation, % at 3 µM; AID 624126, 2012; 0.4% of 360,000 active; CHO-K1 hM4/Gqi5, ACh EC20; 0% = ACh EC20, 100% = maximal ACh; Muscarinic acetylcholine receptor M4 (Homo sapiens), P08173;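 active = activation above its plate's cutoff, the mean activation of sample wells plus 3 SD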
Target sequence (P08173 whole entry, looked up): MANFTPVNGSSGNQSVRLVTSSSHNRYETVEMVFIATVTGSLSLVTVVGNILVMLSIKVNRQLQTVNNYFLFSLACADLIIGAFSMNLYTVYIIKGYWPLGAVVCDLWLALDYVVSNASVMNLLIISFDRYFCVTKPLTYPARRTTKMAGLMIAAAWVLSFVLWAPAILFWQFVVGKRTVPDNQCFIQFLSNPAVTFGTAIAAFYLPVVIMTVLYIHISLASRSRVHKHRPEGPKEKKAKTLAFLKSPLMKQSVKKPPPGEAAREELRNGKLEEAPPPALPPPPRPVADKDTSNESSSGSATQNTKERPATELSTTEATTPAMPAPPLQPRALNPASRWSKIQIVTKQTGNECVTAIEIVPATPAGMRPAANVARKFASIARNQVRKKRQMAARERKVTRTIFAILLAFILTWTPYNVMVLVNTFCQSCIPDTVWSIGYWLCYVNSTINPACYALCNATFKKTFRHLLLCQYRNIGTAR
M4 ag = human M4 muscarinic receptor agonists, primary screen, CHO-K1 cells, Fluo-8 calcium fluorescence; activation, % at 3 µM; CHO-K1 hM4/Gqi5; vehicle 0%, full acetylcholine response 100%; 0.14% of 360,000 active; AID 624127, 2012;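 active = activation above the run mean over all test wells plus 3 SD, cut at about 32% in these data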;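 also: peak over basal fluorescence ratio per well then scaled between controls; 0% = DMSO wells and 100% = acetylcholine at EC100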
M4 antag = human M4 muscarinic receptor antagonists, primary screen, CHO cells, Fluo-8 calcium fluorescence. Muscarinic acetylcholine receptor M4 (Homo sapiens), P08173. CHO-hM4 cells, ACh EC80. inhibition, % at 3 µM. 0.73% of 360,000 active. AID 624125, 2012;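 active = inhibition above its plate's cutoff, the mean inhibition of sample wells plus 3 SD, cut at about 27% in these data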;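 also: 0% = acetylcholine EC80 with DMSO and 100% = DMSO without agonist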
M5 antag = human M5 muscarinic receptor antagonists, primary screen, CHO cells, Fluo-8 calcium fluorescence | Muscarinic acetylcholine receptor M5 (Homo sapiens), P08912 | CHO-hM5 cells, ACh EC80 | inhibition, % at 3 µM | 0.59% of 360,000 active;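 active = inhibition above a per-plate cutoff, the mean of that plate's test compounds plus 3 SD, cut at about 27% in these data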;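 also: 0% = acetylcholine EC80 with DMSO and 100% = DMSO without agonist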
M5 ag = human M5 muscarinic receptor agonists, primary screen, CHO-K1 cells, Fluo-8 calcium fluorescence; activation, % at 3 µM; 0.19% of 360,000 active; Muscarinic acetylcholine receptor M5 (Homo sapiens), P08912; CHO-K1 hM5 cells; 0% DMSO wells, 100% maximal acetylcholine response; AID 624037, 2012;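 active = activation above the run's mean over test compounds plus 3 SD, cut at about 23% in these data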;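 also: signal is peak over basal fluorescence ratio across the kinetic read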
The depositor's hits bear a star. Shown are actives, neighbours in structure and some others; about 1.9% of the full set was active somewhere.

SMILES	CHRM5 PAM	CHRM4 PAM	M4 ag	M4 antag	M5 antag	M5 ag
COc1ccc(N2CCN(S(=O)(=O)c3ccc(OC)cc3)CC2)cc1	-4	-7	3	-3	6	2
CCN(c1ccccc1)S(=O)(=O)c1ccc(Cl)nc1	9	0	0	1	2	-9
Cc1nccc(-c2cccc(NC(=O)Nc3ccc(Cl)cc3)c2)n1	-30	-37	20	9	28*	8
Cn1c(=O)c2[nH]c(-c3cccnc3)nc2n(C)c1=O	0	31*	1	-9	-13	-3
O=C(NNC(=O)c1cc(-c2cccnc2)nc2ccccc12)Nc1ccc(Cl)cc1	-34	-25	22	30*	38*	6
CCOc1ccccc1NC(=O)c1cccc(N2C(=O)CCC2=O)c1	-5	0	1	-5	0	-4
COC(=O)CCCCC(=O)OC	-5	6	2	3	6	1
Cc1cnc(NC(=O)CSc2nnc(-c3ccncc3)n2C2CCCCC2)s1	1	33*	1	-5	-10	-1
CC(C)(C)c1ccc(S(=O)(=O)NC(=O)C2(C)CCN2C(=O)C2CCCCC2)cc1 (centres undefined)	-8	9	1	-10	2	1
N=C(N)c1ccc(OCCCCCOc2ccc(C(=N)N)cc2)cc1	-7	-14	0	31*	6	-2
Nc1cccc([N+](=O)[O-])c1	1	10	2	-15	4	-2
CC(C)(C)n1nc2c(c1NC(=O)c1ccc(S(=O)(=O)N3CCCCC3)cc1)CS(=O)C2 (centres undefined)	32*	1	0	-6	6	-4
O=C(Nc1ccc(-n2ccc(C(F)(F)F)n2)cc1)Nc1cccc(Cl)c1	-30	-50	18	27*	38*	7
COc1ccc(C(=O)O/N=C2\CCS(=O)(=O)c3sccc32)cc1	-20	-8	4	-1	36*	-4
Cc1ccc(C(=O)NNC(=O)c2ccccc2O)cc1S(=O)(=O)N1CCCCC1	0	0	5	8	-4	0
COc1ccc(NC(=S)Nc2cccc([N+](=O)[O-])c2)cc1	-2	3	4	6	0	2
CCC1CCCCN1CCCNC(=O)c1cn(CC)c2ccc(S(=O)(=O)N3CCc4ccccc4C3)cc2c1=O (centres undefined)	0	-23	-1	31*	5	-15
COC(=O)CCCn1nc(NC(=O)COc2ccc(F)cc2)cc1C	1	-3	3	3	7	0
COc1ccc(CNCC(O)(c2ccccc2)c2ccc(Cl)cc2)cc1 (centres undefined)	-10	-17	14	28*	19	2
O=C(CC1CCCCC1)NCc1ccccn1	-2	3	0	0	7	2
CCC(c1nnnn1C(C)(C)C)N1CCN(C/C=C/c2ccccc2)CC1 (centres undefined)	-2	5	3	-13	5	-7
CCOC(=O)c1c(NC(=O)C(NCCN(C)C)c2ccccc2)sc2c1CCCC2 (centres undefined)	1	-7	4	-3	11	-6
CC1Cc2nc(SCC(=O)c3ccccc3)n(Cc3ccccc3)c(=O)c2S1 (centres undefined)	-5	-5	4	-3	1	-4

From PubChem
